Laboratory results as given in ChEMBL document CHEMBL2311400, “Synthesis and biological evaluation of 4-(aminomethyl)-1-hydroxypyrazole analogues of muscimol as γ-aminobutyric acid(a) receptor agonists” (J Med Chem, 2013).
The source made the active and inactive calls. The calls are words filed in the database; no cut-off is given here.

Assays:
[1] = Displacement of [3H]muscimol from GABAA receptor in rat synaptic membrane after 60 mins by scintillation counting analysis; type: cell membranes
Method in brief: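 Membranes from cortex and central hemispheres of male SPRD rat brains, washed repeatedly in 50 mM Tris-HCl pH 7.4. 70–80 μg protein per well incubated with [3H]muscimol. Separated by GF/C filtration with ice-cold buffer washes; bound radioactivity counted by scintillation. Nonspecific binding defined with 1.0 mM GABA.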

[2] = target: T1, GABA-A receptor; alpha-1/beta-2/gamma-2 (Homo sapiens, UniProt P14867+P18507+P47870); assay: Agonist activity at human GABAA alpha1beta2gamma2S receptor expressed in TSA201 cells after 1 min by FLIPR assay; type: cell-based
T1 sequence (P14867 whole entry): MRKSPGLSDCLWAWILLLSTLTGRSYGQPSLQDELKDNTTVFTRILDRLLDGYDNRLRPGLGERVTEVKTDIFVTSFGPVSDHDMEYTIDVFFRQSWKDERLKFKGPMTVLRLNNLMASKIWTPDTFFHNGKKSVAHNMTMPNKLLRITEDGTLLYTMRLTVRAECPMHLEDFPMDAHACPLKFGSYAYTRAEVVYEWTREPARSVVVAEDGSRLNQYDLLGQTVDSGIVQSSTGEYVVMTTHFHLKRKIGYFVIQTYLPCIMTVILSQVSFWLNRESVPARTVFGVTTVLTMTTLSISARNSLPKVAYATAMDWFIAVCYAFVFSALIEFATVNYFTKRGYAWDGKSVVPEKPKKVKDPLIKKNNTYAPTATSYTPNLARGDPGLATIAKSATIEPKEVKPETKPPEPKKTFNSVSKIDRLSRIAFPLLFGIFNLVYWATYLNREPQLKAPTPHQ
T1 sequence (P47870 whole entry): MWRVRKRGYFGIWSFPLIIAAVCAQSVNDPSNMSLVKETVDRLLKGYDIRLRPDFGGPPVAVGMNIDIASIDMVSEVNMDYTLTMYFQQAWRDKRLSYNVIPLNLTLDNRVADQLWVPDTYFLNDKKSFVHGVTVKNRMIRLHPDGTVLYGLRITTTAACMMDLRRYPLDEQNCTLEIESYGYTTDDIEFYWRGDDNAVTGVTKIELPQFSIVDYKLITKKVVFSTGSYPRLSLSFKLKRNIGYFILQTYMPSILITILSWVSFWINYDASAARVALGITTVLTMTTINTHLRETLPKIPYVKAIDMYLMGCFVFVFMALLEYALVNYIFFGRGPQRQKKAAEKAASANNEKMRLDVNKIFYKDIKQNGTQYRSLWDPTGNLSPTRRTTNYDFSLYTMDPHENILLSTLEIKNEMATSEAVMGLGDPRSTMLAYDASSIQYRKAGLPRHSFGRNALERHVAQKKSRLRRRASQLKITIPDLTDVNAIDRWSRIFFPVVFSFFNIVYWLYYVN
T1 sequence (P18507 whole entry): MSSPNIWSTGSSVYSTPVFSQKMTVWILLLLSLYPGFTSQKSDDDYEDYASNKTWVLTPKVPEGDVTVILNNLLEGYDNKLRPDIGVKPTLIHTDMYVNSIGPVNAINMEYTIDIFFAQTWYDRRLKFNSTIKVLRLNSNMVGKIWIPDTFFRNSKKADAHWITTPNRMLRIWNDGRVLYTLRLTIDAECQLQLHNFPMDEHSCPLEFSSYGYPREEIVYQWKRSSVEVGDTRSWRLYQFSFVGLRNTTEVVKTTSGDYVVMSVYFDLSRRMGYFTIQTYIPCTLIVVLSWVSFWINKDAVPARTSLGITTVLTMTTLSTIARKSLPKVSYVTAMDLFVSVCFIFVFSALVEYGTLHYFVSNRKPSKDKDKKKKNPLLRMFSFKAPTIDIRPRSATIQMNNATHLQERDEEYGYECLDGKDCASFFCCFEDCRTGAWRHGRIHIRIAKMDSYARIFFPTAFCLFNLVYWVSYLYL
Method in brief: (§1)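 tsA201 cells transfected with 1 μg α (1, 2, 3 or 5), 1 μg β2 and 3 μg γ2S cDNA (Polyfect). Cells replated onto poly-D-lysine plates and assayed 16–24 h later. Loaded with FMP blue dye in Krebs buffer pH 7.4 for 30 min at 37 °C.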

[3] = target: T2, Gamma-aminobutyric acid receptor subunit rho-1 (Homo sapiens, UniProt P24046); assay: Agonist activity at human GABAA rho1 receptor expressed in TSA201 cells after 1 min by FLIPR assay; type: cell-based
Method in brief: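 tsA201 cells transfected with 5 μg human ρ1 cDNA, then plated on poly-D-lysine plates for 16–24 h. Loaded with FLIPR membrane potential blue dye in Krebs buffer (pH 7.4), 30 min at 37 °C. Emission at 560 nm (excitation 530 nm) recorded before and up to 1 min after agonist addition. Curves fitted from ΔFU; duplicate, at least three times.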

[4] = target: T3, GABA A receptor alpha-2/beta-2/gamma-2 (Homo sapiens, UniProt P18507+P47869+P47870); assay: Agonist activity at human GABAA alpha2beta2gamma2S receptor expressed in TSA201 cells after 1 min by FLIPR assay; type: cell-based; method in brief: as §1
T3 sequence (P47870 whole entry): T1 sequence (P47870 whole entry)
T3 sequence (P18507 whole entry): T1 sequence (P18507 whole entry)
T3 sequence (P47869 whole entry): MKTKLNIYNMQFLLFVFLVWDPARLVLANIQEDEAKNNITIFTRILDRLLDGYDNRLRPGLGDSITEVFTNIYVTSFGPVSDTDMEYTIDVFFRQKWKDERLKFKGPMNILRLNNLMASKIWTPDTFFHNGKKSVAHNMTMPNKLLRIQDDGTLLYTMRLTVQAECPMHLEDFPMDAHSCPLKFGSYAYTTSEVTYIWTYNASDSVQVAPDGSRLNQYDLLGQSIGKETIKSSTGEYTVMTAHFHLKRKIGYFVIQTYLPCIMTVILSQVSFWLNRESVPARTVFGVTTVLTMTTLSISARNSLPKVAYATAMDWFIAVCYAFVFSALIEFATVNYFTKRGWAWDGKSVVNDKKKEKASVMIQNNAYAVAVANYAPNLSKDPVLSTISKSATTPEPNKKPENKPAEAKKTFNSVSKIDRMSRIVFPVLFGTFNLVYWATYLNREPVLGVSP

[5] = target: T4, GABA A receptor alpha-3/beta-2/gamma-2 (Homo sapiens, UniProt P18507+P34903+P47870); assay: Agonist activity at human GABAA alpha3beta2gamma2S receptor expressed in TSA201 cells after 1 min by FLIPR assay; type: cell-based; method in brief: as §1
T4 sequence (P47870 whole entry): T1 sequence (P47870 whole entry)
T4 sequence (P18507 whole entry): T1 sequence (P18507 whole entry)
T4 sequence (P34903 whole entry): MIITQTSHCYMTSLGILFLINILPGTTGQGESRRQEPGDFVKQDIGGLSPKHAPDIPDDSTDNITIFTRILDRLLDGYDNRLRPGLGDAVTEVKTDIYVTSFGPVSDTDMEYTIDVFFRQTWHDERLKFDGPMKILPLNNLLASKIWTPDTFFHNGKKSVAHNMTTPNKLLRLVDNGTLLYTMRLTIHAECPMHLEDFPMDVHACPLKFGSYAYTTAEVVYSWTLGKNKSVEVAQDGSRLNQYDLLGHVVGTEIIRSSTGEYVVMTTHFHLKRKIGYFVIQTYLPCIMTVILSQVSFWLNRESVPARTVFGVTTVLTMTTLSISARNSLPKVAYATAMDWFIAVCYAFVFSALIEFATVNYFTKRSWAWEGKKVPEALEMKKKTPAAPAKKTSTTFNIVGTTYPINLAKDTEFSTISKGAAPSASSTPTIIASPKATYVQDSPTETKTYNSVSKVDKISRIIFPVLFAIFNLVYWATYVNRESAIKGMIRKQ

[6] = Agonist activity at human GABAA alpha5beta2gamma2S receptor expressed in TSA201 cells after 1 min by FLIPR assay; type: cell-based; conditions: tsA201, 1 min
[7] = target: T2, Gamma-aminobutyric acid receptor subunit rho-1; assay: Agonist activity at human GABAA rho1 receptor expressed in HEK293 cells at up to 300 uM by patch clamp electrophysiology assay; type: cell-based
[8] = target: T1, GABA-A receptor; alpha-1/beta-2/gamma-2; assay: Agonist activity at human GABAA alpha1beta2gamma2S receptor expressed in HEK293 cells by patch clamp electrophysiology assay; type: cell-based
[9] = target: GABA-A receptor; alpha-1/beta-2/gamma-2 (Homo sapiens) (UniProt P14867+P47870+P18507); assay: Agonist activity at human GABAA alpha1beta2gamma2S receptor expressed in HEK293 cells by patch clamp electrophysiology assay relative to GABA; type: cell-based

T2 sequence (P24046 whole entry): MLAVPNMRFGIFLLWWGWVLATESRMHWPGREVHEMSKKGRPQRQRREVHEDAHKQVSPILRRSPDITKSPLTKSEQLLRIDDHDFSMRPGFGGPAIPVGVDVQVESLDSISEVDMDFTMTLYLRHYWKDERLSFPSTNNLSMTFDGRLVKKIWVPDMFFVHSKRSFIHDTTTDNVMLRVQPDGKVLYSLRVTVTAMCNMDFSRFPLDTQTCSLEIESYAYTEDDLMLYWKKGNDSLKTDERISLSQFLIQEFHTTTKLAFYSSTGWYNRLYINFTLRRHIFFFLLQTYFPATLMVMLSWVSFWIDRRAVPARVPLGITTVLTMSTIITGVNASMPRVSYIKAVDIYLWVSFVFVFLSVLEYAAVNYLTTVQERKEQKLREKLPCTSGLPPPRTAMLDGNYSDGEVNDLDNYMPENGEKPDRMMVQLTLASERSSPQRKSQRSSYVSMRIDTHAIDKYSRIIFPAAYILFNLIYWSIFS

On1cc2c(n1)CCNC2
Ki [1]: > 100000 nM

NCc1cn(O)nc1N
Ki [1]: > 100000 nM

Oc1noc2c1CCNC2 [GABOXADOL]
EC50 [2]: 14000 nM | Ki [1]: 160 nM

Cc1nn(O)c(C)c1CN
Ki [1]: > 100000 nM

NCc1cn(O)nc1-c1ccccc1
EC50 [3]: > 500000 nM | EC50 [2]: > 500000 nM | Ki [1]: > 100000 nM

NCc1cc(O)no1 [MUSCIMOL]
EC50 [3]: 700 nM | EC50 [2]: 540 nM | Ki [1]: 7 nM | EC50 [4]: 410 nM | EC50 [5]: 210 nM | EC50 ([6]; read-out: EC50): 54 nM | EC50 ([6]; read-out: pEC50 (converted)): 53.7 nM

NCc1cnn(O)c1Cl
EC50 [3]: > 500000 nM | EC50 [2]: 29000 nM | Ki [1]: 630 nM | pKi [1]: 6.2 | Activity [7]: inactive | EC50 [8]: > 30000 nM | Rmax [9]: > 72%

NCc1cnn(O)c1Br
Ki [1]: 2800 nM | pKi [1]: 5.56 | Activity [7]: inactive | EC50 [8]: > 100000 nM | Rmax [9]: > 23%

Cc1c(CN)cnn1O
EC50 [3]: > 500000 nM | EC50 [2]: > 500000 nM | Ki [1]: 15000 nM | pKi [1]: 4.82 | Activity [7]: inactive | EC50 [8]: > 10000 nM | Rmax [9]: > 64%

On1ncc2c1CCNC2
Ki [1]: > 100000 nM
